The values that follow come from ChEMBL document CHEMBL1122737, “5-[(Aminoalkyl)amino]-substituted anthra[1,9-cd]pyrazol-6(2H)-ones as novel anticancer agents. Synthesis and biological evaluation” (1984).

Experiment [1] deals with P388. Nature of the experiment: in vivo for the antitumor activity against P388 leukemia cells at a dose of 100 mg/kg (single injection) and 200 mg/kg (Total). The class given is functional, Mus musculus. The gist of the method: (§1)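 Murine P388 leukemia, drug given ip on a q04d × 02 schedule (a slightly modified NCI protocol). Dose is listed per injection and as a total. Read-out is % T/C survival. Mice alive at 30 days count as cured and are left out of % T/C. Cured/tested counts are reported.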

The subject of experiment [2] is P388. Nature of the experiment: Evaluated in vivo for the antitumor activity against P388 leukemia cells at a dose of 50 mg/kg (single injection) and 100 mg/kg (Total ). It counts as functional, Mus musculus. The essentials: as §1
Experiment [3] in a line: In vivo antitumor activity at a single dose of 12.5 mg/kg & 37.5 mg/kg total against mammary adenocarcinoma 16C. The class given is functional, Mus musculus. The gist of the method: (§2)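 Mice were inoculated sc with mammary adenocarcinoma 16C on day 0 and given the agent (as the dihydrochloride salt) iv on days 1, 5 and 9. Tumors were measured in two dimensions three times weekly. Tumor growth delay (T − C, days) and gross log kill were derived, with cured mice excluded from these calculations.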

The nature of experiment [4]: In vivo antitumor activity at a single dose of 6.5 mg/kg & 18.8 mg/kg total against mammary adenocarcinoma 16C to assess tumor growth delay (T-C). It counts as functional, Mus musculus. The essentials: (§3)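 Mammary adenocarcinoma 16C is implanted sc in mice on day 0. Treatment is iv on days 1, 5 and 9, with dose per injection and total. Tumors are measured in two dimensions three times weekly to give growth delay (T − C, days) and gross log kill. Cured mice are excluded from these calculations.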

The subject of experiment [5] is L1210. Nature of the experiment: Antitumor activity against L1210 lymphocytic cells in vitro. It counts as functional. Particulars: Mus musculus, read-out: ID50 (the source's name).
The nature of experiment [6]: In vivo antitumor activity at a single dose of 12.5 mg/kg & 37.5 mg/kg total against mammary adenocarcinoma 16C to assess tumor growth delay (T-C). The class given is functional, Mus musculus. The essentials: as §3
The test system of experiment [7] is P388. Nature of the experiment: In vivo antitumor activity against P388 leukemia cells at a dose of 12.5 mg/kg (single injection) and 25 mg/kg (Total ). It counts as functional, Mus musculus. The essentials: as §1
For experiment [8], the system named is P388. Nature of the experiment: In vivo antitumor activity against P388 leukemia cells at a dose of 25 mg/kg as a single injection and 50 mg/kg as a total. It counts as functional, Mus musculus. The essentials:
as §1

A short description of experiment [9]: In vivo antitumor activity at a single dose of 6.5 mg/kg & 18.8 mg/kg total against mammary adenocarcinoma 16C. It counts as functional, Mus musculus. The essentials:
as §2

Experiment [10] is described as follows: In vivo antitumor activity at a single dose of 2.5 mg/kg & 7.5 mg/kg total against mammary adenocarcinoma 16C.
The nature of experiment [11]: Compound was evaluated in vivo for the antitumor activity at a dose of 2.5 mg/kg & 7.5 mg/kg against mammary adenocarcinoma 16C to assess tumor growth delay (T-C). It counts as functional, Mus musculus. The essentials:
as §3

Experiment [12] has as its system P388. Nature of the experiment: In vivo antitumor activity against P388 leukemia cells at a dose of 0.75 mg/kg as a single injection and 1.5 mg/kg as a total. It counts as functional, Mus musculus. The gist of the method: as §1
Experiment [13] in a line: In vivo antitumor activity at a single dose of 1.25 mg/kg & 3.75 mg/kg total against mammary adenocarcinoma 16C.
Experiment [14] can be described thus: Compound was evaluated in vivo for the antitumor activity at a dose of 1.25 mg/kg & 3.75 mg/kg against mammary adenocarcinoma 16C to assess tumor growth delay (T-C). It counts as functional, Mus musculus. The essentials:
as §3

The test system of experiment [15] is P388. Nature of the experiment: In vivo antitumor activity against P388 leukemia cells at a dose of 1.5 mg/kg as a single injection and 3 mg/kg as a total. The class given is functional, Mus musculus. The essentials:
as §1

A word on the T/C: it is the result in the treated group divided by that in the control group, in per cent. For the compound `O=C1c2cccc(O)c2-c2nn(CCNCCO)c3ccc(NCCNCCO)c1c23`, the values for the T/C in experiment [1] and in [2] were 221% and 172%, respectively.

For `O=C1c2c(O)cccc2-c2nn(CCNCCO)c3ccc(NCCNCCO)c1c23` [LOSOXANTRONE], the Gross log kill in [3] came out at 3.1; in [9] it was 1.9. Besides, the results for the T-C in experiment [4] and in experiment [6] were 7 days and 11.4 days, respectively. Besides, in experiment [5], the IC50 came to 5.13 nM. In addition, the T/C in [7] came to 219%; in [8] it was 248%.

Consider `O=C1c2c(O)ccc(O)c2C(=O)c2c(NCCNCCO)ccc(NCCNCCO)c21` [MITOXANTRONE], for which the values for the Gross kill in experiment [10] and in experiment [13] were 1.1 and 0.8, respectively. Moreover, the T-C in experiment [11] was 4.1 days; in experiment [14], 3 days. Further, the T/C in experiment [12] stood at 231%; in [15] it was 278%.
